Experiments:
[1] = target: T1, Amine oxidase [flavin-containing] A (Homo sapiens, UniProt P21397); experiment: Inhibition of human MAO-A assessed as inhibition of p-tyramine oxidation to p-hydroxyphenyl-acetaldehyde at 100 uM after 15 mins by fluorimetric method; settings: 0.25 h
T1 sequence (P21397 whole entry): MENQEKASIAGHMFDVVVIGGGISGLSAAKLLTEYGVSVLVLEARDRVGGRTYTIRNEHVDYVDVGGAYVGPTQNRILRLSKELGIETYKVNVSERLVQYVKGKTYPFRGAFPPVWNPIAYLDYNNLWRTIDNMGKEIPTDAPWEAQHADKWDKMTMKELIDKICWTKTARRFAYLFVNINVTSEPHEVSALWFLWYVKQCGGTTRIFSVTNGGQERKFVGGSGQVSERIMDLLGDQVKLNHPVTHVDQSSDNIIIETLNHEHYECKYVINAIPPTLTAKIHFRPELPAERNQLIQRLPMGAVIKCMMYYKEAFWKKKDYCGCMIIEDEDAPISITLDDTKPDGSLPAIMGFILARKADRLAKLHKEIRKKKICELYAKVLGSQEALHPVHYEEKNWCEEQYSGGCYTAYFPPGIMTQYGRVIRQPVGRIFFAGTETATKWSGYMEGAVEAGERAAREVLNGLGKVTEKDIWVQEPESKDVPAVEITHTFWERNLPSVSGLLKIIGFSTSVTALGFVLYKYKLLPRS

[2] = target: T2, Amine oxidase [flavin-containing] B (Homo sapiens, UniProt P27338); experiment: Inhibition of human MAO-B assessed as inhibition of p-tyramine oxidation to p-hydroxyphenyl-acetaldehyde at 100 uM after 15 mins by fluorimetric method; settings: 0.25 h
T2 sequence (P27338 whole entry): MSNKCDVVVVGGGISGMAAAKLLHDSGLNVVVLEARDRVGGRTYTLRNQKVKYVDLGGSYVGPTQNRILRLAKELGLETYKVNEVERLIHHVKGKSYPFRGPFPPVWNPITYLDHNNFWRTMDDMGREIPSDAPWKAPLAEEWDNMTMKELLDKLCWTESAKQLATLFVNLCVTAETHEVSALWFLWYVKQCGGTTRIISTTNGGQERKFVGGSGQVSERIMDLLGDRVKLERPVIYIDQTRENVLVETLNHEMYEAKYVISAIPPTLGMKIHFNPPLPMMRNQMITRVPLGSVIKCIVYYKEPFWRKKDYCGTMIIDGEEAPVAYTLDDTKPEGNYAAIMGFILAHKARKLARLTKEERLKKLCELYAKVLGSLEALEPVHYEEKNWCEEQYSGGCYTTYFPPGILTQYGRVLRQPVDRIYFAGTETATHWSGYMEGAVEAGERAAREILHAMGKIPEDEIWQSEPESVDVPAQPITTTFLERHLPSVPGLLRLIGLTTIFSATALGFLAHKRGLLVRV
How it was run: (§1)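 Microsomal recombinant hMAO-A or hMAO-B from baculovirus-infected BTI-TN5B1-4 insect cells. Enzyme was set to oxidize 165 pmol p-tyramine/min (MAO-A 1.1 μg, MAO-B 7.5 μg protein). It was preincubated with compound 15 min at 37 C in 0.05 M sodium phosphate, pH 7.4. Reaction started with final 200 μM Amplex Red, 1 U/mL HRP and 1 mM p-tyramine. H2O2-derived resorufin fluorescence (ex 545/em 590) read over 15 min at 37 C, background-subtracted, against vehicle controls. Highest concentration 100 μM or 1 mM; mean ± SEM, n = 5.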

[3] = target: T2, Amine oxidase [flavin-containing] B; experiment: Inhibition of human MAO-B assessed as inhibition of p-tyramine oxidation to p-hydroxyphenyl-acetaldehyde at 1 mM after 15 mins by fluorimetric method; settings: 0.25 h, 1000 µM; how it was run: as §1
[4] = target: T1, Amine oxidase [flavin-containing] A; experiment: Inhibition of human MAO-A assessed as inhibition of p-tyramine oxidation to p-hydroxyphenyl-acetaldehyde after 15 mins by fluorimetric method; how it was run: as §1
[5] = target: T2, Amine oxidase [flavin-containing] B; experiment: Inhibition of human MAO-B assessed as inhibition of p-tyramine oxidation to p-hydroxyphenyl-acetaldehyde after 15 mins by fluorimetric method
[6] = species: Homo sapiens; experiment: Selectivity index, ratio of IC50 for human MAO-A to IC50 for human MAO-B
[7] = target: T2, Amine oxidase [flavin-containing] B; experiment: Irreversible inhibition of human MAOB expressed assessed as inhibition of p-tyramine oxidation to p-hydroxyphenyl-acetaldehyde at 100 uM measured after repeated washing by centrifugation-ultrafiltration method
How it was run: (§2)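 Recombinant hMAO-B preincubated with a single compound concentration for 15 min at 37 C in 0.05 M sodium phosphate, pH 7.4. One aliquot kept at 4 C, unwashed. The rest was ultrafiltered through a 30 kDa membrane (9000g, 20 min, 4 C), resuspended and spun twice more.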

[8] = target: T2, Amine oxidase [flavin-containing] B; experiment: Reversible inhibition of human MAOB expressed assessed as inhibition of p-tyramine oxidation to p-hydroxyphenyl-acetaldehyde at 100 uM measured before repeated washing by centrifugation-ultrafiltration method; how it was run: as §2

inhibition (INH) [1]	inhibition (INH) [2]	IC50 [4] [nM]	IC50 [5] [nM]	Ratio IC50 [6]	Compound	further results
Not Active	Not Active	–	–	–	O=C(Nc1ccc(OC(F)(F)F)cc1)c1cc(=O)c2ccccc2o1	–
Not Active	–	–	–	–	O=C(NC1CCCCC1)c1cc(=O)c2ccccc2o1	inhibition (INH) [3]: Not Active
–	–	4760	64	74	O=C(Nc1ccc(O)cc1)c1coc2ccccc2c1=O	inhibition at 100 µM [7]: 23.5%; inhibition at 100 µM [8]: 60.3%
Not Active	–	–	1080	> 93	O=C(Nc1ccc(OC(F)(F)F)cc1)c1coc2ccccc2c1=O	–
Not Active	–	–	930	> 107	O=C(NC1CCCCC1)c1coc2ccccc2c1=O	–
Not Active	–	–	–	–	CCCNC(=O)c1cc(=O)c2ccccc2o1	inhibition (INH) [3]: Not Active
Not Active	Not Active	–	–	–	COc1ccc(NC(=O)c2cc(=O)c3ccccc3o2)cc1O	–
Not Active	–	–	37700	> 2.7	CCCNC(=O)c1coc2ccccc2c1=O	–
–	–	65200	41900	1.6	O=C(Nc1ccc(O)cc1)c1cc(=O)c2ccccc2o1	–
Not Active	Not Active	–	–	–	O=C(Nc1ccc(Cl)cc1)c1cc(=O)c2ccccc2o1	–
–	–	11100	11800	0.94	O=C(Nc1ccc([N+](=O)[O-])cc1)c1coc2ccccc2c1=O	–
Not Active	Not Active	–	–	–	O=C(Nc1ccc(C(F)(F)F)cc1)c1cc(=O)c2ccccc2o1	–
–	–	8340	76	110	COc1ccc(NC(=O)c2coc3ccccc3c2=O)cc1O	–
–	–	190	2660	0.071	O=C(Nc1ccc(O)c(O)c1)c1cc(=O)c2ccccc2o1	–
Not Active	–	–	2330	> 43	COc1ccc(NC(=O)c2coc3ccccc3c2=O)cc1OC	–
Not Active	–	–	110	> 909	O=C(Nc1ccc(C(F)(F)F)cc1)c1coc2ccccc2c1=O	–
Not Active	Not Active	–	–	–	COc1ccc(NC(=O)c2cc(=O)c3ccccc3o2)cc1OC	–
Not Active	Not Active	–	–	–	O=C(Nc1ccc([N+](=O)[O-])cc1)c1cc(=O)c2ccccc2o1	–
–	–	430	160	2.7	O=C(Nc1ccc(O)c(O)c1)c1coc2ccccc2c1=O	–
Not Active	Not Active	–	–	–	O=C(Nc1ccccc1)c1cc(=O)c2ccccc2o1	–

From ChEMBL document CHEMBL1811774, “Chromone, a privileged scaffold for the development of monoamine oxidase inhibitors” (J Med Chem, 2011)
